From article PMC5034689 (Molecular Metabolism, 2016)

Legend:
lean/CD-fed mice = experiment: Single dose of TNP in chow; format: in vivo; settings: single dose 20 mg/kg BW
Summary of the method: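 Chow-fed lean or DIO mice (n = 4/group) received one 20 mg/kg injection, were fasted 5 h, then given GTT (glucose 2 g/kg i.p., tail-vein glucometer from time 0). Mice were then sacrificed for tissues and cardiac-puncture serum. Insulin was measured by ultra-sensitive ELISA and TAG by a metabolic core. Akt S473 was immunoblotted (T308 also in IWAT), with densitometry n = 3.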

CYP1A2 = biological target: T1, CYP1A2 (Homo sapiens, UniProt P05177); experiment: CYP450 inhibition in human hepatic microsomes, CYP1A2; format: in vitro ADME; settings: liver microsomes
T1 sequence (P05177 1-516): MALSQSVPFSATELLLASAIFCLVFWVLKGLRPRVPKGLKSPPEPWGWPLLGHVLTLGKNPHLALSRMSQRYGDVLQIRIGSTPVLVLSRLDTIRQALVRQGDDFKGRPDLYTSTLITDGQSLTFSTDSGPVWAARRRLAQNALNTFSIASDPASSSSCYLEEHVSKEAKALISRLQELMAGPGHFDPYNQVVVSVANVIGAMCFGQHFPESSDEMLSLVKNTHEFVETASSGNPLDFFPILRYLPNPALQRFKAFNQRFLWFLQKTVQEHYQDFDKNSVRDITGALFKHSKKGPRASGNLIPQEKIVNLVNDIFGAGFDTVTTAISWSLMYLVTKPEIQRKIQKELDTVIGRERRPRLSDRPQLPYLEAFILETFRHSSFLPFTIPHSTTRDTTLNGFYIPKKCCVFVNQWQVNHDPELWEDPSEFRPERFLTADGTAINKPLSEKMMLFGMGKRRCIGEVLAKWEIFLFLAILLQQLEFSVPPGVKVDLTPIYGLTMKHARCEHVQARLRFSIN

Recombinant human IP6K1 [1] = biological target: T2, Recombinant human IP6K1 (Homo sapiens, UniProt Q92551); experiment: IP6K1 activity assay in vitro, SDS-PAGE assay; format: biochemical; settings: TNP 1 μM
T2 sequence (Q92551 whole entry): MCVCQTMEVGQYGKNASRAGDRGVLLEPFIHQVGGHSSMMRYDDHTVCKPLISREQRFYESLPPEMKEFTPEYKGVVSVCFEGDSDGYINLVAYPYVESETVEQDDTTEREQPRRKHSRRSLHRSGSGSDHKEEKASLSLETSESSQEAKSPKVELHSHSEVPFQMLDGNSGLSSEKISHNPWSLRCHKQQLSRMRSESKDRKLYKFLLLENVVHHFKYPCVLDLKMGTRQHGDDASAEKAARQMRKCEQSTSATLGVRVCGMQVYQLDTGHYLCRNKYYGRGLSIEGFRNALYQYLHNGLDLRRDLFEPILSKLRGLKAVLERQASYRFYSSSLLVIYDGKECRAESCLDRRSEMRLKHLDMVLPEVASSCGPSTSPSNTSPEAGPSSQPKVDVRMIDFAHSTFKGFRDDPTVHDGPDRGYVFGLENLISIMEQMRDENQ
Summary of the method: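 Recombinant human IP6K1 (100 ng, purified from E. coli) was incubated in 20 mM Tris pH 7.4 with 5 mM MgCl2, 5 nmol IP6, 1 mM ATP and 1 mM DTT. DMSO or 1 μM test compound was added. IP6 conversion to 5-IP7 was resolved and read by SDS-PAGE.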

chow-fed male mice = experiment: Long-term TNP treatment on fertility of chow-fed male mice; format: in vivo; settings: 10 mg/kg BW daily for 15 weeks, chow-fed WT
Summary of the method: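 Six-week-old chow-fed male mice were injected daily with 10 mg/kg test compound for 4 weeks. They were then used for breeding while injections continued another 11 weeks (15 weeks total). Each male took part in 4 rounds of harem breeding, the last after 14 weeks of treatment.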

Recombinant human IP6K1 [2] = biological target: T2, Recombinant human IP6K1; experiment: IP6K1 activity assay in vitro, radiochemical assay; format: biochemical; settings: TNP 1 μM
Summary of the method: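 Recombinant human IP6K1 (100 ng) was incubated 1 h in 20 mM Tris pH 7.4 with 5 mM MgCl2, 2 nmol IP6, [3H]IP6 (130 nCi), 1 mM ATP and 1 mM DTT, plus DMSO or 1 μM test compound. 5-IP7 was resolved by HPLC, with activity expressed relative to DMSO (100%). Run in triplicate.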

DIO mice = experiment: Short-term TNP treatment of DIO mice; format: in vivo, C57BL6 mice; settings: 20 mg/kg BW daily
Summary of the method: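 Mice fed HFD for 8 weeks received daily 20 mg/kg test compound with continued HFD (vehicle n = 6, treated n = 8). Food intake was measured after 7 days. GTT (glucose 2 g/kg i.p.) and ITT (insulin 0.75 U/kg i.p.) were done on days 12 and 17 after a 5 h fast. Tissues were taken on day 18. Akt S473 was immunoblotted from RIPA lysates, with densitometry n = 3.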

O=[N+]([O-])c1ccc(CNc2nc(NCc3cccc(C(F)(F)F)c3)nc3[nH]cnc23)cc1 [TNP, N6-(4-nitrobenzyl)-N2-(3-(trifluoromethyl)benzyl)-9H-purine-2,6-diamine]
Akt phosphorylation at S473 in liver and EWAT (lean/CD-fed mice): does not alter
Glucose disposal (GTT) (lean/CD-fed mice): does not influence
inhibition at 10 μM (CYP1A2): 86%
IP6K1 activity (Recombinant human IP6K1 [1]): inhibits IP6K1 activity
Sterility of males (chow-fed male mice): do not display sterility
IP6K1 catalytic activity (Recombinant human IP6K1 [2]): blocks the catalytic activity of IP6K1
Glucose disposal following glucose injection (GTT) (DIO mice; 12th day): efficient glucose disposal
Glucose disposal following insulin injection (ITT) (DIO mice; 17th day): disposes glucose more efficiently
Fatty liver (histology) (DIO mice; 18 days): ameliorates fatty liver
Serum glycerol levels (DIO mice; 18 days): does not alter
Serum insulin level (DIO mice; 18 days): not significantly altered
Serum levels of cholesterol or triglycerides (DIO mice; 18 days): not altered
Reduction of fat mass by treatment (DIO mice; 18 days, DIO mice, QNMR): ~3 g
Akt S473 phosphorylation in the IWAT depot, enhancement vs vehicle (DIO mice; 18 days, densitometry): 4 fold
Serum levels of AST and ALT (DIO mice; 18 days, vs vehicle): less
UCP1 mRNA expression in the IWAT (DIO mice; 18 days, vs vehicle): higher
Weight of the EWAT depot (DIO mice; 18 days, vs vehicle): significantly less
Daily energy intake (DIO mice; after 7 days): does not influence daily energy intake
